Sampled rows, rich in hits. Any-hit rate of the full collection: about 2.7%.
OX1R antag-1 = antagonists of human orexin 1 receptor (OX1R); O43613; OX1R-expressing cells, FRET antagonist read-out; inhibition, % at 6.6 µM; 330,000 tested, 1.8% active; AID 485270; in the data active means inhibition mostly above about 38%, no sharp cut-off; inactive means mostly below about 40%
V1R ag counter = counter-screen for oxytocin receptor agonists: human V1a receptor agonists | P37288 | CHO-V1R cells, Fluo-8 calcium fluorescence, agonist mode; 0% DMSO, 100% 3 nM vasopressin | activation, % at 3 µM | 320,000 tested, 0.25% active | AID 2797;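 active means activation above the mean activation of all tested compounds plus 3 SD, per screening run, cut at about 20% in these data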;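 further: signal is peak over basal fluorescence ratio across a 100 second FLIPR read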
Target sequence (P37288 whole entry, looked up): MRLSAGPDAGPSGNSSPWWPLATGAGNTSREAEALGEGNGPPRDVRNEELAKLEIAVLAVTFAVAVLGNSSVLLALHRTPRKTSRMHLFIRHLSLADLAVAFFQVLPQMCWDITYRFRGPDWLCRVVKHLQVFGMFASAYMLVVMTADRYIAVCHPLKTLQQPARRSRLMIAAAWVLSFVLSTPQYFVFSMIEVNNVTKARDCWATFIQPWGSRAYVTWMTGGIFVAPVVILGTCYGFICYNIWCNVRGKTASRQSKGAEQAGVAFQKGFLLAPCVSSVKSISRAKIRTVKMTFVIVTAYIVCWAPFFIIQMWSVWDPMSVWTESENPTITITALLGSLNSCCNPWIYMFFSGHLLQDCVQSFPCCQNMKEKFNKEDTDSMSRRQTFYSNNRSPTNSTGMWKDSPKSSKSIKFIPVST
OXTR agonist = agonists of human oxytocin receptor; AID 2435; CHO-OTR cells, Fluo-8 calcium fluorescence; normalized: DMSO 0%, oxytocin 100%; 320,000 tested, 0.32% active; P30559; activation, % at 3 µM;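 active means activation above the mean of all tested compounds plus 3 SD, cutoff set per screening run, cut at about 20% in these data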;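 further: peak over basal fluorescence ratio from a 100 s FLIPR kinetic read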
OXTR potentiate = potentiates the human oxytocin receptor response. P30559. CHO-OTR cells, Fluo-8 calcium fluorescence, potentiator mode; 0% = oxytocin EC15, 100% = EC100. activation, % at 3 µM. 320,000 tested, 0.061% active;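 active means activation above that plate's cutoff, the mean activation of tested compounds plus 3 SD, cut at about 6.6% in these data, passing the limit was not always enough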
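Measured by – Fluo-8 calcium dye fluorescence · Test system – human OTR in CHO cells · Dosing – one concentration, 3.0 µM compound · Controls – EC15 oxytocin alone as 0%, 75 nM oxytocin as 100% · Evaluation – normalized max/min fluorescence ratio, % activation · Timing – 6 min pre-incubation, 100 s read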
CHO parental Ca = counter-screen for OX1R antagonists: effect in parental CHO cells. AID 463079. inhibition, % at 5.6 µM. parental CHO-K1, ATP-induced calcium, Fluo-8 fluorescence. 330,000 tested, 0.63% active;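 active means inhibition above that plate's mean sample inhibition plus 3 SD, cut at about 26% in these data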
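material = parental CHO cells | also added = ATP as calcium-mobilizing challenge | dosing = single point at 5.6 µM | detection = intracellular calcium via Fluo-8 no-wash fluorescent dye | read-out = % inhibition | benchmarks = low control ATP plus DMSO, high control DMSO only | repeats = one well per compound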
OX1R antag-2 = blocks the human orexin 1 receptor | O43613 | CHO/OX1R cells, Fluo-8 calcium fluorescence, orexin A | inhibition, % at 5 µM | 330,000 tested, 0.43% active | AID 434989;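 active means inhibition above its plate's threshold, mean inhibition of all tested compounds on the plate plus 3 SD, cut at about 37% in these data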
Hits are given with their value; 0 = inactive; - = no result given.

SMILES	OX1R antag-1	V1R ag counter	OXTR agonist	OXTR potentiate	CHO parental Ca	OX1R antag-2
COc1cc(/C=N/NC(=O)c2ccc3c(c2)OCCO3)cc(Br)c1O	0	0	0	0	0	0
Cc1cc(C(=O)NCc2ccccc2Cl)c2ccccc2n1	0	0	0	0	0	0
CCC(=O)Nc1ccc2c(c1)C(=O)c1ccccc1C2=O	37	0	0	0	0	0
CCC(=O)N(C(=O)CC)N1CCN(c2ccncc2S(=O)(=O)N2CCCCC2)CC1	0	0	0	0	0	0
Cc1cc2c(NCc3ccccc3)ncnc2s1	0	0	0	0	32	0
O=C(c1ccc([N+](=O)[O-])o1)N1CCCCCC1	28	0	0	0	0	0
COc1cc(SC)ccc1C(=O)Nc1ccccn1	0	0	0	0	0	0
O=C(N/N=C/c1ccc(-c2ccccc2Cl)o1)c1ccccc1	0	0	0	0	0	0
Cc1ccc(NC(=O)[C@H](C)NC(=O)C2CCN(C(=O)[C@@H](N)CC(C)C)CC2)cc1	0	0	0	0	0	0
O=C(O)CCc1ccc(-c2ccccc2)n1NC(=O)c1sc2ccccc2c1Cl	41	0	0	0	0	0
COC(=O)c1cccc(NC(=S)N2CCN(c3ccccc3F)CC2)c1	0	0	0	0	0	0
CCC(=O)OCC(=O)Nc1ccc(OC)cc1[N+](=O)[O-]	49	0	0	0	0	0
Cc1ccc(-c2nnc(Nc3ccc4c(c3)OCO4)c3ccccc23)cc1S(=O)(=O)NC(C)C	0	0	0	0	31	0
CN(Cc1ccccc1)C(=O)c1[nH]cnc1C(=O)NCC(=O)OCc1ccccc1	0	0	0	0	0	0
CSc1sccc1/C=C(/C#N)C(=O)c1ccco1	0	0	0	0	0	0
CCCCn1c(=NC(=O)c2ccco2)c(C(=O)OCC)cc2c(=O)n3ccccc3nc21	75.9	0	0	0	0	0
COc1cccc(/C=C2/SC(=S)N(CC(=O)NNC(=O)c3ccccc3O)C2=O)c1	48	0	0	0	0	0
Cc1cccn2c(=O)c3cc(C(=O)NC4CCCCC4)c(=N)n(CCN4CCOCC4)c3nc12	63	0	0	0	0	0
Cc1ccc2[nH]c3c(N4CCc5ccccc5C4)ncnc3c2c1	82	0	0	0	64	51
O=C(Nc1nc2ccc(F)cc2s1)C1CCN(S(=O)(=O)c2cc([N+](=O)[O-])ccc2Cl)CC1	0	0	0	0	67	0
COc1cc(S(=O)(=O)NCc2ccncc2)ccc1Br	0	0	0	0	31	0
COc1cc2ccccc2cc1C(=O)Nc1cc(C)ccn1	53	0	0	0	0	0
Cc1cc2c(cc1S(=O)(=O)N1CCN(c3cccc(C)c3C)CC1)OCCN2C	0	0	0	0	57	0
CC(=O)c1cccc(NC(=O)CN(C)S(=O)(=O)c2cccc3nsnc23)c1	44	0	0	0	0	0
O=C(O)c1ccccc1Nc1ccc([N+](=O)[O-])cc1C(=O)O	0	0	0	0	0	0
CC1(C)N=c2ccc([N+](=O)[O-])c(N)c2=[N+]1[O-]	75	0	0	0	0	0
C/C(=N\NC(=O)c1ccc(Br)cc1)C1C(=O)c2ccccc2C1=O	55	0	0	0	0	0
O=C(CSc1nnc(C2CC2)n1C1CC1)Nc1cccc(Br)c1	0	0	0	0	0	0
CCN(CC)c1ccc(/C=N/NC(=O)c2ccco2)cc1	0	0	0	0	0	0
CC(C)CNC(=O)COC(=O)CNC(=O)c1cc(Cl)cc([N+](=O)[O-])c1	0	0	0	0	0	0

Assay outcomes as filed in PubChem.
